Screening results from PubChem.
An excerpt weighted towards active compounds, which were near 4.9% of everything screened.
STAT3 act = increases IL-6 driven STAT3 reporter signal. U3A cells, IL-6 STAT3-luciferase reporter, luminescence; 100% = signal with IL-6 EC80 alone. activation (% of control), % at 5.6 µM. actives 0.91% (n = 190,000);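 active = activation above the screen-wide mean of compound activation plus 3 SD, cut at about 130% in these data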;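 note: 0% = background luminescence of wells with medium and substrate only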
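Detection: reporter luminescence signal / Assay system: STAT1-lacking human U3A cells, STAT3 luciferase reporter / Incubation: compound pre-incubation 1 h before IL-6, then 6 h stimulation at 37 °C / Control set: IL-6-only high control / Read-out: % activation relative to IL-6 control / Probe or stimulus: Interleukin-6, 33 ng/mL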
NF-kB neuron act = NF-kB expression increase, human neuronal cells | fold change at 12.5 µM | actives 1.6% (n = 190,000) | NF-kB reporter expression; hits give high values; in the data active = fold change above about 3.3
STAT1 blocker = reduces IFN-gamma driven STAT1 reporter signal; NIH 3T3 STAT1-luciferase reporter, luminescence; inhibition, % at 5.5 µM; actives 0.35% (n = 200,000);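 active = inhibition above a set limit, the mean inhibition across all tested compounds plus 3 SD, cut at about 34% in these data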;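 note: 0% = IFN-gamma with DMSO and 100% = IFN-gamma with 300 µM nifuroxazide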
APP 5'UTR act = APP 5'UTR luciferase reporter activation. SH-SY5Y APP 5'UTR luciferase reporter, luminescence; zero percent = DMSO vehicle wells. activation, % at 2 µM. actives 1% (n = 190,000);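 active = activation above a set limit, based on mean plus 3 SD of controls, cut at about 140% in these data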
STAT1 activator = STAT1 signaling activation; NIH 3T3 STAT1-luciferase reporter, IFN-gamma, luminescence; 100% = IFN-gamma alone, no compound; actives 2.6% (n = 200,000); activation (% of control), % at 5.5 µM; AID 932;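 active = activation above the screen-wide mean activation plus 3 SD, cut at about 130% in these data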;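 note: raw ratio to IFN-gamma control signal so 100% means no change and 0% no light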
STAT3 blocker = STAT3 signaling inhibition | inhibition, % at 5.5 µM | U3A cells, IL-6 STAT3-luciferase reporter, luminescence; host cell line lacks STAT1 | actives 0.89% (n = 190,000);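 active = inhibition above the mean inhibition across all screened compounds plus 3 SD, cut at about 44% in these data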;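 note: 0% = DMSO only wells and 100% = 100 µM nifuroxazide control wells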
* = called active by the depositor; . = no result given.

SMILES | STAT3 act | NF-kB neuron act | STAT1 blocker | APP 5'UTR act | STAT1 activator | STAT3 blocker
O=C(CSc1ccc(-c2ccc(F)cc2)nn1)N1CCOCC1 | 97 | 1.6 | -6 | 28 | 104 | 10
Cc1ccc(NC(=O)c2ccccc2)cc1 | 100 | 3.5* | -40 | 97 | 135* | 2
O=C(COC(=O)C1CC(=O)N(Cc2ccccc2)C1)Nc1ccc(Cl)cc1F (stereo unspecified) | 101 | 1.2 | -3 | 10 | 102 | 1
Cc1cc2nc(CSc3ccccc3)cc(=O)n2[nH]1 | 108 | 1.2 | 1 | -10 | 99 | -7
Cc1c(Cl)cccc1NC(=O)c1ccc(-n2ccnc2)nc1 | 91 | 0.92 | -3 | -5 | 102 | 16
COc1cccc(NC(=O)C(=S)NC2CCCCC2)c1 | 79 | 7* | -34 | 156* | 130* | 31
COc1cccc(CCc2nnc(CCC(=O)NC(C)c3c(C)nn(C)c3C)o2)c1 (stereo unspecified) | 98 | 1.2 | -4 | -1 | 102 | 7
OCCCc1nc2ccccc2[nH]1 | 92 | 1.2 | 2 | 5 | 96 | 15
CC(C)(C)c1ccc(/C=C(\C#N)C(=O)NCCN2CCOCC2)cc1 | 96 | 1.1 | 3 | 29 | 96 | 10
Cn1c(=O)oc2cc(S(=O)(=O)N3CCCC(C(=O)Nc4ccccn4)C3)ccc21 (stereo unspecified) | 93 | 0.98 | 7 | 3 | 94 | 13
CCOC(=O)c1sc(=NC(=O)c2ccco2)n(C)c1C | 143* | 2.1 | -33 | 31 | 129* | -48
C/C(=N\OCC(=O)Nc1ccccc1Br)c1cccs1 | 87 | 1.2 | -8 | 5 | 109 | 20
Cc1nc(NC(=O)C2CC2)sc1C | 97 | 1.1 | -3 | 2 | 103 | 7
COc1ccc(-c2nnc(SCc3ccccc3F)o2)cc1 | 101 | 7.7* | -46 | 157* | 142* | 1
CCOC(=O)c1c(Cc2cccc(Cl)c2)c[nH]c1C | 87 | 1 | 9 | 11 | 91 | 14
O=c1nc(Nc2ccc(OCc3ccccc3)cc2)sc2ncccc12 | 82 | 1.7 | -28 | -14 | 124 | 27
Cc1cccc(-n2ncc3c(NCCN4CCOCC4)ncnc32)c1 | 108 | 0.84 | -8 | 23 | 107 | -2
CCC(=O)NC(=S)Nc1ccc(-c2nc3ccccc3s2)cc1 | 78 | 2 | -47 | 62 | 142* | 32
COc1ccccc1-c1noc(-c2ccncc2)n1 | 95 | 1.4 | -21 | 20 | 119 | 5
CCCCCCNc1c([N+](=O)[O-])c(=O)sc2ccccc12 | 111 | 0.87 | 11 | -6 | 87 | -9
Cc1cc(C)n(-c2ccc(C(=O)NC3=NCCS3)cc2)n1 | 94 | 2 | -26 | 36 | 124 | 11
COc1cc(OC)c(OC)cc1/C=N/NC(=S)NCC1CCCO1 (stereo unspecified) | 104 | 0.51 | 1 | 6 | 99 | -4
Cc1ccc(C=Nc2ccccc2C(N)=O)o1 | 97 | 1 | -39 | 76 | 135* | 3
Cc1c(N=Nc2c(-c3ccc([N+](=O)[O-])cc3)[nH]n(C(N)=S)c2=O)cccc1[N+](=O)[O-] | 37 | 0.69 | 20 | -23 | 80 | 77*
O=C(NCc1ccc(Cl)cc1)c1cnn2ccccc12 | 106 | 2.4 | -34 | 77 | 131* | 3
SMILES | STAT3 act | NF-kB neuron act | STAT1 blocker | APP 5'UTR act | STAT1 activator | STAT3 blocker
Cc1ccc(S(=O)(=O)/N=C(/NC(=S)Nc2ccccc2)c2ccccc2)cc1 | 113 | 6* | -55 | 144* | 150* | -12
O=C(COC(=O)/C=C/c1ccc(Cl)cc1Cl)NCc1ccco1 | 95 | 1.1 | -2 | -20 | 100 | 9
Cc1cc(C(=O)Nc2sc(C)c(-c3ccc(F)cc3)c2C(N)=O)no1 | 105 | 0.86 | -67 | 51 | 161* | -1
NS(=O)(=O)c1ccc(N=NN2CCCCC2)cc1 | 115 | 1.9 | -23 | 32 | 120 | -17
CCC(C)(C)C1CCC(=NNC(=S)Nc2ccccc2)CC1 (stereo unspecified) | 93 | 1.2 | 6 | 152* | 93 | 11
O=C(Cn1nnc(-c2ccccc2)n1)N/N=C/c1ccco1 | 101 | 1.1 | -3 | 3 | 101 | 3
Cc1cc(SCn2nnc3ccccc3c2=O)nc2ccccc12 | 102 | 1.9 | -6 | -2 | 105 | -1
CC1CCC(NC(=O)c2ccc3nc[nH]c3c2)CC1 (stereo unspecified) | 110 | 2 | -31 | 50 | 129* | -7
Fc1ccc(Nc2nc(-c3ccncc3)cs2)cc1 | 104 | 1.2 | -49 | 106 | 144* | -3
O=S(=O)(c1ccc(Cl)cc1)N1CCN(Cc2ccc(O)c3ncccc23)CC1 | 107 | 1.4 | 2 | -34 | 98 | 1
COc1ccc(NC(=O)COC(=O)/C=C/c2ccccc2[N+](=O)[O-])cc1 | 112 | 1.1 | 0 | 6 | 100 | -11
N#Cc1c(SCc2nc3ccccc3[nH]2)nc2c(c1C(F)(F)F)CCC2 | 174* | . | -18 | 5 | 117 | -89
Cc1c(NC(=S)SCc2ccccc2)c(=O)n(-c2ccccc2)n1C | 106 | 1.6 | -3 | -8 | 102 | -6
Cc1nn(-c2nc3ccccc3s2)c(N)c1-c1ccccc1 | 119 | 7.6* | -47 | 122 | 143* | -22
CCOc1cc(NC(=O)c2ccccc2C)c(OCC)cc1NC(=O)C1=Cc2ccccc2OC1 | 95 | 0.98 | 4 | -3 | 99 | 14
Fc1ccccc1CSc1nnc(-c2ccccc2)o1 | 103 | 5* | -49 | 139* | 145* | 1
CC(Sc1nnc2ccccn12)C(=O)Nc1ccc2c(c1)OCO2 (stereo unspecified) | 101 | 1.4 | -5 | -13 | 104 | 2
Cc1ccc(C2=NN(C(=S)Nc3ccccc3)C(c3ccco3)C2)cc1 (stereo unspecified) | 122 | 2.8 | -37 | 89 | 134* | -19
Cn1cccc1/C=N/NC(=O)c1sc2ccccc2c1Cl | 96 | 1.4 | -34 | 13 | 131* | 12
Cc1ccccc1Nc1nn2c(=O)c3ccccc3nc2s1 | 95 | 1.4 | -41 | 72 | 138* | 8
CCOc1ccccc1C(=O)N1CCN(c2cccc(Cl)c2)CC1 | 122 | 4* | -5 | -94 | 105 | -25
Cc1[nH]nc2c1C(c1cc(Br)cs1)C(C#N)=C(N)O2 (stereo unspecified) | 106 | 1 | -3 | -14 | 102 | -6
COc1cc(CC(=O)N(c2ccccc2)c2nc(C)cs2)cc(OC)c1OC | 108 | 1.1 | 9 | -7 | 90 | 0
Cn1c(CCc2ccccc2)n[nH]c1=S | 101 | 1.2 | -8 | 0 | 106 | 3
CCOc1ccc(-c2ccc(SCC(=O)Nc3nnc(C)s3)nn2)cc1 | 89 | 2.6 | -4 | 183* | 103 | 22
CCOC(=O)c1cccc(COC(=O)c2cccc(-c3nnc(-c4ccccc4)o3)c2)c1 | 106 | 2 | -30 | 66 | 131* | -11
CCOC(=O)c1c(N)sc(C(N)=O)c1C | 78 | 1.5 | 4 | 12 | 98 | 32
